Assay results of several laboratories.
Each line is one published result; the experiments were not run side by side.
Target: Mitogen-activated protein kinase kinase kinase 12 (MAP3K12, Homo sapiens, UniProt Q12852)
One construct used (Q12852 1-859): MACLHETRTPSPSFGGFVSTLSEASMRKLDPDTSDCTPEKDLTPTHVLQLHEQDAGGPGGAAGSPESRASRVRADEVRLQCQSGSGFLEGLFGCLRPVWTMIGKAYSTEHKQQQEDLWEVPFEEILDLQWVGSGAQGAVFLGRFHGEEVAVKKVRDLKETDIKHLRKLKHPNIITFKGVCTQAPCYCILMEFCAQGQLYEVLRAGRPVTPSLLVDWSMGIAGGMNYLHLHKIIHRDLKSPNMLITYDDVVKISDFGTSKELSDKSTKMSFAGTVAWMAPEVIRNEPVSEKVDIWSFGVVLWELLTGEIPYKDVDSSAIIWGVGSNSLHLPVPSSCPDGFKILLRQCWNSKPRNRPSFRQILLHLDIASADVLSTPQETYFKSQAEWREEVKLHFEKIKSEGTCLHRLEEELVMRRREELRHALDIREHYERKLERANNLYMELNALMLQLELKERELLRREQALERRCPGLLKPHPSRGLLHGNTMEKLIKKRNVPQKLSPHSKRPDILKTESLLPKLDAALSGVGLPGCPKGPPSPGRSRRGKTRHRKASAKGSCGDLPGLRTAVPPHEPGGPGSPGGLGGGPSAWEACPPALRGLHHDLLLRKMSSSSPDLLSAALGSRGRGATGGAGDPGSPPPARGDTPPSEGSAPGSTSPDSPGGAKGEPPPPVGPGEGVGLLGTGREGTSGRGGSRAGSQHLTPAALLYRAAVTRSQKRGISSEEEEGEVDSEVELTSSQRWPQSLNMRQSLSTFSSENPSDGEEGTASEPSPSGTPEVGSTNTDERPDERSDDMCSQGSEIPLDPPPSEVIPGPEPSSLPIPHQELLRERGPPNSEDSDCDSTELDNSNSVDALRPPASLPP

Structure (SMILES)	read-out	mode	method	tested at	measurement	value
COc1ccnn2ncc(-c3ccnc(N(C)C)n3)c12	binding			1 µM	remaining binding	97%
Nc1ncnc2occ(-c3ccc(NC(=O)Nc4cc(C(F)(F)F)ccc4F)cc3)c12	cell-free assay	inhibitor		20 µM	remaining signal	17%
Cc1ccc(C(=O)Nc2ccc(CN3CCN(C)CC3)c(C(F)(F)F)c2)cc1C#Cc1cnc2cccnn12	enzyme activity	inhibitor		23.5 nM	remaining activity	76%
CC/C(=N\NC(=O)NCc1cccc(O)c1)c1ccc(O)c(C)c1O	enzyme activity	inhibitor		0.1 µM	inhibition	0.4%
CC(C)(O)[C@H]1CC[C@H](Nc2ccc3ncc(-c4cccc(C(F)(F)F)c4)n3n2)CC1	enzyme activity	inhibitor		1 µM	remaining activity	73%
O=C(Nc1cccnn1)N1CCC(=Cc2cccc(Oc3ccc(C(F)(F)F)cn3)c2)CC1	cell-free assay		competition with immobilised ligand	1 µM	remaining binding	100%
O=C(Nc1cnn(-c2csc(C(=O)NC3COC3)c2)c1)Nc1c(F)cccc1Cl	enzyme activity	inhibitor		5 µM	remaining activity	82.2%
COc1ccc2cc(OCC3(C(=O)O)CN(C(=O)c4ccc(F)cc4)C3)ccc2c1	cell-free assay		competition with immobilised ligand	1 µM	remaining binding	97%
N[C@@H]1CCN(c2nccc(-c3cnn4ncccc34)n2)C1	binding			1 µM	remaining binding	100%
O=C(Nc1cnn(-c2csc(C(=O)NC3COC3)c2)c1)Nc1ccccc1Cl	enzyme activity	inhibitor		5 µM	remaining activity	96.5%
